Measurements reported in article PMC2606940 (The Journal of General Physiology, 2009).
Numbering of substitutions follows the chain as printed. Structures can show the parent of a compound that is named as a salt.

Legend:
[1] = target: T1, CLC-0 E166A mutant (Torpedo marmorata, UniProt P21564, C212S/E166A); format: cell-based; details: for K1/2 (range in words): −140 mV (Fig. 10 C)
T1 sequence (P21564 1-805 E166A/C212S): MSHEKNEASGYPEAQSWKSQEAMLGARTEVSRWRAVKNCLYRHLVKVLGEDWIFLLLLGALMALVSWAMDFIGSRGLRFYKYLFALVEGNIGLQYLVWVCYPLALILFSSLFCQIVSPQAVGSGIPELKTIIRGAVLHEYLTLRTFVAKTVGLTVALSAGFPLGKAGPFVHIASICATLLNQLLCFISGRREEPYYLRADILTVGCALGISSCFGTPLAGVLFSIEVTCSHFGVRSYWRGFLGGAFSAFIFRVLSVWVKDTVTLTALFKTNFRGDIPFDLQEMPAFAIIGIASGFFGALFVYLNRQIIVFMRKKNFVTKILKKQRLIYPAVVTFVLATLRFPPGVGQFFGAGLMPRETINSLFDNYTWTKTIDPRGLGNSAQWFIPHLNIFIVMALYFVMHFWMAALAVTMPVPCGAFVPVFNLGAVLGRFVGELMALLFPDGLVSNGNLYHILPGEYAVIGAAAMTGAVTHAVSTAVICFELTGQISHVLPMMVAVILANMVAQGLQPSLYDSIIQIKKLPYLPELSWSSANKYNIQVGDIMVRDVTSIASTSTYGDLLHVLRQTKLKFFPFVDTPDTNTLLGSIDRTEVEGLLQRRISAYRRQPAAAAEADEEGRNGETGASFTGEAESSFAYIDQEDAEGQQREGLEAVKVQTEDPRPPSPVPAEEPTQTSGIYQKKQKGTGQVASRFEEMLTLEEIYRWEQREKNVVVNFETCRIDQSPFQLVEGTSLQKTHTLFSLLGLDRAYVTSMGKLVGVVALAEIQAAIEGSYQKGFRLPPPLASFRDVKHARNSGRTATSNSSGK
How it was run: (§1)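 HEK293 cells expressed C212S-background CLC-0 mutants and were recorded 1–3 d post-transfection as inside-out patches in symmetrical 130 mM NaCl, 10 mM HEPES, pH 7.4. CPA, fatty acids or alkyl sulfates flowed continuously on the cytoplasmic side. C10–C12 compounds were diluted into bath solution from 10 mM DMSO stocks. Test steps ran from +80 to −160 mV after a +80 mV prepulse. Steady-state current was normalized to the mean of pre- and post-blocker controls, and a Langmuir K1/2 was taken at each voltage from ~4–6 patches.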

[2] = target: T2, CLC-0 E166Q mutant (Torpedo marmorata, UniProt P21564, C212S/E166Q); format: cell-based; details: 5 μM SDS
T2 sequence (P21564 1-805 E166Q/C212S): T1 sequence (P21564 1-805 E166A/C212S) with A166Q
How it was run: as §1

| SMILES | K1/2 (range in words) [1] | blocking affinity (in words) [1] | also measured |
| --- | --- | --- | --- |
| CCC(=O)O [propionate] | mM range | – | – |
| CS(=O)(=O)SCCCCCS(=O)(=O)O [5-sulfonatopentyl MTS] | – | lower affinities than that observed with SDS | – |
| CCCCCCCCO [Octanol] | – | low affinity | voltage dependence of the block [1]: no voltage dependence |
| CCCCCCCCCC(=O)O [decanoate] | low μM range | – | – |
| CCCCCCCCCCCCOS(=O)(=O)O [SDS, dodecyl sulfate] | – | high affinity | block of current ([1]; 5 μM SDS, −160 mV): ~50%; effect on current [2]: very limited effect |
| CCCCCCCCCCCC(=O)O [dodecanoate] | low μM range | – | – |
| CCCC(=O)O [butyrate] | mM range | – | – |
| CS(=O)(=O)SCCS(=O)(=O)O [2-sulfonatoethyl MTS] | – | lower affinities than that observed with SDS | – |
